How the values were obtained:
[1] = tested on: HL60 (No MLL fusion); assay: Cell growth inhibition assay; format: cell-based, human; conditions: ratio of cell growth IC50 values
[2] = tested on: HOXA9 gene expression; assay: Pharmacodynamics in MV4; format: in vivo, mice; conditions: for effect in suppressing expression of HOXA9 gene: single intravenous dose 10 mg/kg, 24 hr, MV4;11 tumors in mice
Procedure, shortened: (§1)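 Mice bearing subcutaneous MV4;11 xenografts received a single IV dose of vehicle or test compound: 10 mg/kg with tumors taken at 24 h, or 25 mg/kg with tumors taken at 6, 24 and 48 h; 3 mice per time point. Tumors were snap-frozen in liquid N2 and powdered. Total RNA was reverse-transcribed and HOXA9 and MEIS1 quantified by TaqMan real-time PCR. Comparative Ct method, normalized to GAPDH, expressed relative to vehicle.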

[3] = tested on: SCID mice; assay: Tolerability studies in mice; format: in vivo
Procedure, shortened: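 Female SCID mice, three per group, were dosed with test compound on days 1, 3 and 5 for one week. Mice were weighed and checked for clinical signs of toxicity. Weight loss greater than 10% was counted as toxic.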

[4] = tested on: MEIS1 gene expression; assay: Pharmacodynamics in MV4; format: in vivo, mice; conditions: single intravenous dose 25 mg/kg; 6, 24 and 48 h
Procedure, shortened: as §1

[5] = tested on: MV4;11 xenograft tumor; assay: In vivo antitumor efficacy in the MV4
Procedure, shortened: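 Female C.B-17 SCID mice received 5 × 10^6 MV4;11 cells subcutaneously in the flank, in 1:1 PBS/Matrigel (final Matrigel 5 mg/mL). At tumor volumes of 60–140 mm3, mice were randomized into groups of 7. Test compound was given IV in 10% PEG 400:3% Cremophor EL:87% PBS at 10 or 25 mg/kg, every other day, 3 times per week, for 11 doses; controls got vehicle. Caliper volume = (A×B2)/2. Tumor volume and body weight were measured 2–3 times weekly during treatment and at least weekly afterwards.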

[6] = tested on: MEIS1 gene expression; conditions: single dose 50 mg/kg intravenous; previous study; cited from earlier work
[7] = tested on: HOXA9 gene expression; conditions: single dose 50 mg/kg intravenous; previous study; cited from earlier work
[8] = 25 mg/kg every other day (three times a week) for one week
[9] = intravenous 10 mg/kg every other day (three times a week) for one week

**Q.** Which “cellular selectivity for MV4;11 and MOLM-13 cell lines over HL-60 cell line” value [1] does the source give for `COC(=O)N[C@H]1CCC[C@@H]1[C@](CN(C)C)(c1cccc(F)c1)C1CCN(CC2CN(c3ccc(S(=O)(=O)C4CN(C(=O)/C=C/CN(C)C)C4)cc3)C2)CC1` [Compound 9, Methyl ((1S,2R)-2-((S)-2-(dimethylamino)-1-(1-((1-(4-((1-((E)-4-(dimethylamino)but-2-enoyl)azetidin-3-yl)sulfonyl)phenyl)azetidin-3-yl)methyl)piperidin-4-yl)-1-(3-fluorophenyl)ethyl)cyclopentyl)carbamate] here?
**A.** > 300 times

**Q.** With `COC(=O)N[C@H]1CCC[C@@H]1[C@](CN1CCC1)(c1cccc(F)c1)C1CCN(CC2CN(c3ccc(S(=O)(=O)C4CN(C(=O)/C=C/CN(C)C)C4)cc3)C2)CC1` [Compound 10, Methyl ((1S,2R)-2-((S)-2-(azetidin-1-yl)-1-(1-((1-(4-((1-((E)-4-(dimethylamino)but-2-enoyl)azetidin-3-yl)sulfonyl)phenyl)azetidin-3-yl)methyl)piperidin-4-yl)-1-(3-fluorophenyl)ethyl)cyclopentyl)carbamate] as the compound, how does the “effect in suppressing expression of HOXA9 gene” value [2] read?
**A.** significant but modest effect

**Q.** What about the animal weight loss [3, 8] of the same compound?
**A.** > 10%

**Q.** And the tolerability [3, 9]?
**A.** well tolerated

**Q.** And the “cellular selectivity for MV4;11 and MOLM-13 cell lines over HL-60 cell line” value [1]?
**A.** > 300 times

**Q.** Which “cellular selectivity for MLL leukemia cells over HL-60 (non-MLL leukemia cells)” value [1] does the source give for `COC(=O)N[C@H]1CCC[C@@H]1[C@](CN1CCC1)(c1cccc(F)c1)C1CCN(CC2CN(c3ccc(S(=O)(=O)C4CN(C(=O)/C=C/CN5CCC5)C4)cc3)C2)CC1` [Compound 14, Methyl ((1S,2R)-2-((S)-2-(azetidin-1-yl)-1-(1-((1-(4-((1-((E)-4-(azetidin-1-yl)but-2-enoyl)azetidin-3-yl)sulfonyl)phenyl)azetidin-3-yl)methyl)piperidin-4-yl)-1-(3-fluorophenyl)ethyl)cyclopentyl)carbamate] here?
**A.** > 700 fold

**Q.** Which “effect in suppressing expression of HOXA9 gene” value [2] does the source give for `COC(=O)N[C@H]1CCC[C@@H]1[C@](CN1CCC1)(c1cccc(F)c1)C1CCN(CC2CN(c3ccc(S(=O)(=O)C4CN(C(=O)/C=C/CN5CCCC5)C4)cc3)C2)CC1` [Compound 15, Methyl ((1S,2R)-2-((S)-2-(azetidin-1-yl)-1-(3-fluorophenyl)-1-(1-((1-(4-((1-((E)-4-(pyrrolidin-1-yl)but-2-enoyl)azetidin-3-yl)sulfonyl)phenyl)azetidin-3-yl)methyl)piperidin-4-yl)ethyl)cyclopentyl)carbamate] here?
**A.** significant but modest effect

**Q.** What about the animal weight loss [3, 8] of the same compound?
**A.** > 10%

**Q.** What about the tolerability [3, 9] of the same compound?
**A.** well tolerated

**Q.** What about the “cellular selectivity for MLL leukemia cells over HL-60 (non-MLL leukemia cells)” value [1] of the same compound?
**A.** > 200 fold

**Q.** What does the source list for `COC(=O)N[C@H]1CCC[C@@H]1[C@](CN1CCC1)(c1cccc(F)c1)C1CCN(CC2CN(c3ccc(S(=O)(=O)C4CN(C(=O)/C=C/CN5CCCCC5)C4)cc3)C2)CC1` [Compound 16, Methyl ((1S,2R)-2-((S)-2-(azetidin-1-yl)-1-(3-fluorophenyl)-1-(1-((1-(4-((1-((E)-4-(piperidin-1-yl)but-2-enoyl)azetidin-3-yl)sulfonyl)phenyl)azetidin-3-yl)methyl)piperidin-4-yl)ethyl)cyclopentyl)carbamate]?
**A.** effect in suppressing expression of HOXA9 gene [2]: significant but modest effect; suppression of HOXA9 gene expression in tumor tissue ([2]; single intravenous dose 25 mg/kg, 6, 24 and 48 h): effectively suppresses; tolerability [3, 8]: well tolerated; tolerability [3, 9]: well tolerated; suppression of MEIS1 gene expression in tumor tissue [4]: effectively suppresses; effect on tumor growth over vehicle control ([5]; 10 mg/kg IV every other day, 3 times per week, 11 doses): no effect on tumor growth; body weight change and drug-related toxicity ([5]; 10 or 25 mg/kg IV, during and after treatment): no significant weight change

**Q.** With `COC(=O)N[C@H]1CCC[C@@H]1[C@](C#N)(c1cccc(F)c1)C1CCN(CC2CN(c3ccc(S(=O)(=O)C4CN(C(=O)/C=C/CN(C)C)C4)cc3)C2)CC1` [Compound M-525] as the compound, how does the “suppression of MEIS1 gene expression in MV4;11 xenograft tumor tissue” value [6] read?
**A.** strong suppression

**Q.** And the “suppression of HOXA9 gene expression in MV4;11 xenograft tumor tissue” value [7]?
**A.** strong suppression

From publication PMC7981784 (Journal of medicinal chemistry, 2020)
